In ChEMBL document CHEMBL3526119, “Effect of the CYP2C8 genotype on the pharmacokinetics and pharmacodynamics of repaglinide” (Drug Metab Dispos, 2011):

Legend:
Assay type in all cases: ADME, organism-based
[1] = Terminal half life in healthy white human with CYP2C8*3/*3 genotype at 2 mg, po; conditions: in vivo, read-out: beta t1/2 (converted)
Summary of the method: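 Single oral 2 mg dose; plasma sampled pre-dose and from 0:15 to 24 h post-dose (15 samples). Repaglinide measured by LC-MS/MS with diclofenac internal standard; calibration 0.098–79.139 µg/L. Noncompartmental analysis; AUC by linear/log-linear trapezoidal rule extrapolated to infinity. Reported as mean with 95% CI for all subjects and for each CYP2C8*3 genotype group.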

Homo sapiens [2] = assay: Maximal change in blood glucose concentration in healthy white human plasma with CYP2C8*3/*3 genotype at 2 mg, po up to 6 hrs; conditions: in vivo
Summary of the method: (§1)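 Venous blood glucose was read at each blood sampling time after a single oral 2 mg dose, with fasting up to 6 h. […] Maximal change is the largest change from baseline. Mean change is the average difference between values up to 6 h post-dose and baseline.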

Homo sapiens [3] = assay: Mean change in blood glucose concentration in healthy white human plasma SLCO1B1 521TT/CYP2C8*1/*3 combined genotype at 2 mg, po; conditions: in vivo
Summary of the method: (§2)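 Single 2 mg oral dose in healthy Caucasian volunteers genotyped for CYP2C8*3, with SLCO1B1 521T>C also typed. […] Mean change is the average difference between values up to 6 h post-dose and baseline. Fasting lasted to 6 h. Mean with 95% CI or SD by genotype group.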

Homo sapiens [4] = assay: Mean change in insulin concentration in healthy white human plasma at 2 mg, po up to 6 hrs; conditions: in vivo
Summary of the method: (§3)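 Healthy Caucasians got a single 2 mg oral dose and were genotyped for CYP2C8*3 and SLCO1B1 521T>C. Plasma insulin was sampled from pre-dose to 6 h and measured by solid-phase enzyme-labelled chemiluminescent immunometric assay (calibration 2–300 mU/l). Mean change is the average of post-dose values minus baseline up to 6 h, summarised per genotype group.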

Homo sapiens [5] = assay: Mean change in blood glucose concentration in healthy white human plasma with CYP2C8*1/*1 genotype at 2 mg, po up to 6 hrs; conditions: in vivo; summary of the method: as §2
[6] = Cmax in healthy white human with SLCO1B1 521TT/CYP2C8*1/*3 combined genotype at 2 mg, po; set-up: dose 2 mg, route oral; conditions: in vivo
Summary of the method: (§4)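 Healthy Caucasians genotyped for CYP2C8*3 and SLCO1B1 521T>C were given a single oral 2 mg dose of repaglinide, and alcohol, caffeine and grapefruit were withheld. Plasma was sampled before dosing and at 15 times from 0.25 to 24 h. Drug was measured by LC-MS/MS against diclofenac internal standard, linear 0.098–79.139 µg/L. Noncompartmental analysis: Cmax taken as observed; AUC by linear/log-linear trapezoidal rule extrapolated to infinity.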

[7] = AUC (0 to infinity) in healthy white human at 2 mg, po; set-up: dose 2 mg, time infinity, route oral; conditions: plasma; summary of the method: as §4
[8] = AUC (0 to infinity) in healthy white human with SLCO1B1 521TC/CYP2C8*1/*3 combined genotype at 2 mg, po; set-up: dose 2 mg, time infinity, route oral; conditions: plasma; summary of the method: as §4
[9] = Oral clearance in healthy white human with CYP2C8*1/*3 genotype at 2 mg, po; conditions: in vivo
Summary of the method: (§5)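 Repaglinide was assayed by LC-MS/MS with diclofenac internal standard (LLOQ 0.098 µg/L). Noncompartmental analysis gave AUC by linear/log-linear trapezoidal rule extrapolated to infinity. Weight-adjusted oral clearance = dose/(AUC × body weight).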

[10] = Cmax in healthy white human with SLCO1B1 521TT/CYP2C8*1/*1 combined genotype at 2 mg, po; set-up: dose 2 mg, route oral; conditions: in vivo; summary of the method: as §4
[11] = AUC (0 to infinity) in healthy white human with SLCO1B1 521CC/CYP2C8*3/*3 combined genotype at 2 mg, po; set-up: dose 2 mg, route oral, time infinity; conditions: plasma; summary of the method: as §4
Homo sapiens [12] = assay: Mean change in insulin concentration in healthy white human plasma with SLCO1B1 521CC/CYP2C8*3/*3 combined genotype at 2 mg, po; conditions: in vivo; summary of the method: as §3
Homo sapiens [13] = assay: Mean change in insulin concentration in healthy white human plasma with CYP2C8*1/*3 genotype at 2 mg, po up to 6 hrs; conditions: in vivo; summary of the method: as §3
[14] = Cmax in healthy white human with SLCO1B1 521CC/CYP2C8*3/*3 combined genotype at 2 mg, po; set-up: dose 2 mg, route oral; conditions: in vivo; summary of the method: as §4
Homo sapiens [15] = species: Homo sapiens; assay: Maximal change in blood glucose concentration in healthy human plasma with SLCO1B1 521CC genotype at 0.5 mg
Homo sapiens [16] = assay: Mean change in blood glucose concentration in healthy white human plasma SLCO1B1 521TT/CYP2C8*3/*3 combined genotype at 2 mg, po; conditions: in vivo; summary of the method: as §2
[17] = Cmax in healthy white human with CYP2C8*3/*3 genotype at 2 mg, po; set-up: dose 2 mg, route oral; conditions: in vivo; summary of the method: as §4
[18] = AUC (0 to infinity) in healthy white human with SLCO1B1 521TC/CYP2C8*3/*3 combined genotype at 2 mg, po; set-up: dose 2 mg, route oral, time infinity; conditions: plasma; summary of the method: as §4
Homo sapiens [19] = assay: Maximal change in blood glucose concentration in healthy white human plasma with CYP2C8*1/*3 genotype at 2 mg, po up to 6 hrs; conditions: in vivo; summary of the method: as §1
[20] = Cmax in healthy white human with SLCO1B1 521TC/CYP2C8*1/*3 combined genotype at 2 mg, po; set-up: dose 2 mg, route oral; conditions: in vivo; summary of the method: as §4
[21] = Oral clearance in healthy white human with CYP2C8*1/*1 genotype at 2 mg, po; conditions: in vivo; summary of the method: as §5
Homo sapiens [22] = assay: Maximal change in insulin concentration in healthy white human plasma at 2 mg, po up to 6 hrs; conditions: in vivo
Summary of the method: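 Plasma insulin was sampled up to 6 h after a single oral 2 mg dose, with subjects fasting. It was measured by solid-phase enzyme-labelled chemiluminescent immunometric assay, calibration range 2–300 mU/l. Maximal change is the largest change from the baseline concentration within 6 h.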

Homo sapiens [23] = assay: Mean change in blood glucose concentration in healthy white human plasma with CYP2C8*1/*3 genotype at 2 mg, po up to 6 hrs; conditions: in vivo; summary of the method: as §2
[24] = Tmax in healthy white human at 2 mg, po; conditions: in vivo
Homo sapiens [25] = assay: Mean change in blood glucose concentration in healthy white human plasma SLCO1B1 521CC/CYP2C8*1/*3 combined genotype at 2 mg, po; conditions: in vivo; summary of the method: as §1
Homo sapiens [26] = assay: Mean change in insulin concentration in healthy white human plasma with SLCO1B1 521TT/CYP2C8*1/*3 combined genotype at 2 mg, po; conditions: in vivo; summary of the method: as §3
[27] = Tmax in healthy white human with CYP2C8*1/*3 genotype at 2 mg, po; conditions: in vivo
Homo sapiens [28] = assay: Mean change in insulin concentration in healthy white human plasma with SLCO1B1 521TT/CYP2C8*3/*3 combined genotype at 2 mg, po; conditions: in vivo; summary of the method: as §3
[29] = Oral clearance in healthy white human with CYP2C8*3/*3 genotype at 2 mg, po; conditions: in vivo; summary of the method: as §5
[30] = Oral clearance in healthy white human at 2 mg, po; conditions: in vivo; summary of the method: as §5
Homo sapiens [31] = assay: Mean change in insulin concentration in healthy white human plasma with SLCO1B1 521TC/CYP2C8*3/*3 combined genotype at 2 mg, po; conditions: in vivo; summary of the method: as §3
Homo sapiens [32] = assay: Maximal change in blood glucose concentration in healthy white human plasma at 2 mg, po up to 6 hrs; conditions: in vivo; summary of the method: as §1
[33] = AUC (0 to infinity) in healthy white human with CYP2C8*3/*3 genotype at 2 mg, po; set-up: dose 2 mg, route oral, time infinity; conditions: plasma; summary of the method: as §4
Homo sapiens [34] = assay: Mean change in blood glucose concentration in healthy white human plasma SLCO1B1 521TC/CYP2C8*3/*3 combined genotype at 2 mg, po; conditions: in vivo; summary of the method: as §2
[35] = Cmax in healthy white human with CYP2C8*1/*1 genotype at 2 mg, po; set-up: dose 2 mg, route oral; conditions: in vivo; summary of the method: as §4

CCOc1cc(CC(=O)N[C@@H](CC(C)C)c2ccccc2N2CCCCC2)ccc1C(=O)O [REPAGLINIDE]
half-life [1]: 78 min
Activity (Homo sapiens [2]): -1.48 mM
Activity (Homo sapiens [3]): -0.5 mM
Activity (Homo sapiens [4]): 5.5 mU/L
Activity (Homo sapiens [5]): -0.42 mM
Cmax [6]: 57 ng/mL
AUC(0-inf) [7]: 97.4 ng·h/mL
AUC(0-inf) [8]: 77.2 ng·h/mL
CL/F [9]: 7.67 mL/min/kg
Cmax [10]: 52.5 ng/mL
AUC(0-inf) [11]: 95.8 ng·h/mL
Activity (Homo sapiens [12]): 6.1 mU/l
Activity (Homo sapiens [13]): 5.2 mU/L
Cmax [14]: 67.9 ng/mL
Activity (Homo sapiens [15]): 2.3 mM
Activity (Homo sapiens [16]): -0.1 mM
Cmax [17]: 38.5 ng/mL
AUC(0-inf) [18]: 23.4 ng·h/mL
Activity (Homo sapiens [19]): -1.83 mM
Cmax [20]: 45 ng/mL
CL/F [21]: 7.5 mL/min/kg
Activity (Homo sapiens [22]): 18.8 mU/L
Activity (Homo sapiens [23]): -0.65 mM
Tmax [24]: 48 min
Activity (Homo sapiens [25]): -0.2 mM
Activity (Homo sapiens [26]): 5.6 mU/l
Tmax [27]: 48 min
Activity (Homo sapiens [28]): 1 mU/l
CL/F [29]: 8 mL/min/kg
CL/F [30]: 7.67 mL/min/kg
Activity (Homo sapiens [31]): 1.5 mU/l
Activity (Homo sapiens [32]): -1.69 mM
AUC(0-inf) [33]: 72.4 ng·h/mL
Activity (Homo sapiens [34]): -0.2 mM
Cmax [35]: 60.3 ng/mL
